Results published in ChEMBL document CHEMBL1122233, “Antihypertensive 9-substituted 1-oxa-4,9-diazaspiro[5.5]undecan-3-ones” (J Med Chem, 1983).

Tests used:
Rattus norvegicus [1] = test: (§1) Percentage fall in systolic blood pressure after 3 hours at 50 mg/kg given perorally; assay type: functional, Artery; details: route oral
Procedure, shortened: (§2)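 Male Okamoto-Aoki SHR, four per group, with a concurrent vehicle control group. Oral dosing in water (0.1 mL/10 g) on two consecutive mornings. After the day-2 dose, rats were restrained in a 30 °C chamber. Tail-cuff systolic pressure was taken at 1-4 h from four traces per rat. Result is % decrease versus control mean, by 1-tailed t test, p ≤ 0.05.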

Rattus norvegicus [2] = test: (§3) Percentage fall in systolic blood pressure after 1 hr at 50 mg/kg given perorally; assay type: functional, Artery; details: route oral; procedure, shortened: as §2
Rattus norvegicus [3] = test: (§4) Percentage fall in systolic blood pressure after 2 hours at 50 mg/kg given perorally; assay type: functional, Artery; details: route oral; procedure, shortened: as §2
Rattus norvegicus [4] = test: (§5) Percentage fall in systolic blood pressure after 4 hours at 50 mg/kg given perorally; assay type: functional, Artery; details: route oral; procedure, shortened: as §2
Rattus norvegicus [5] = test: as §5; assay type: functional, organism-based; design: dose 50 mg/kg; details: Artery; procedure, shortened: as §2
Rattus norvegicus [6] = test: as §1; assay type: functional, organism-based; design: dose 50 mg/kg; details: Artery; procedure, shortened: as §2
Rattus norvegicus [7] = test: as §4; assay type: functional, organism-based; design: dose 50 mg/kg; details: Artery; procedure, shortened: as §2
Rattus norvegicus [8] = test: Percentage fall in systolic blood pressure after 3 hr at 12.5 mg/kg given perorally; assay type: functional, organism-based; design: dose 12.5 mg/kg; details: Artery
Procedure, shortened: (§6)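 Male Okamoto-Aoki spontaneously hypertensive rats, trained, in groups of four matched for mean systolic pressure; five treated groups and one vehicle control run concurrently. Oral dosing in water (solution or suspension, 0.1 mL/10 g) on two consecutive mornings. On day 2, rats were restrained at 30.0 ± 1.0 °C and tail-cuff systolic pressure recorded at 1–4 h; percent fall versus control, 1-tail t test, p ≤ 0.05.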

Rattus norvegicus [9] = test: as §5; assay type: functional, organism-based; design: dose 50 mg/kg; details: Artery; procedure, shortened: as §6; remark: listed apart in the source
Rattus norvegicus [10] = test: as §3; assay type: functional, organism-based; design: dose 50 mg/kg; details: Artery; procedure, shortened: as §6
Rattus norvegicus [11] = test: (§7) Percentage fall in systolic blood pressure after 3 hours at 12.5 mg/kg given perorally; assay type: functional, Artery; details: route oral; procedure, shortened: as §2
Rattus norvegicus [12] = test: Percentage fall in systolic blood pressure after 2 hours at 12.5 mg/kg given perorally; assay type: functional, Artery; details: route oral; procedure, shortened: as §2
Rattus norvegicus [13] = test: (§8) Percentage fall in systolic blood pressure after 1 hr at 12.5 mg/kg given perorally; assay type: functional, Artery; details: route oral; procedure, shortened: as §2
Rattus norvegicus [14] = test: (§9) Percentage fall in systolic blood pressure after 4 hours at 12.5 mg/kg given perorally; assay type: functional, Artery; details: route oral; procedure, shortened: as §2
Rattus norvegicus [15] = test: as §9; assay type: functional, organism-based; design: dose 12.5 mg/kg; details: Artery; procedure, shortened: as §2
Rattus norvegicus [16] = test: as §7; assay type: functional, organism-based; design: dose 12.5 mg/kg; details: Artery; procedure, shortened: as §2
Rattus norvegicus [17] = test: Percentage fall in systolic blood pressure after 3 hr at 25 mg/kg given perorally; assay type: functional, Artery; details: route oral, 25 mg/kg; procedure, shortened: as §6
Rattus norvegicus [18] = test: Percentage fall in systolic blood pressure after 2 hr at 25 mg/kg given perorally; assay type: functional, Artery; details: route oral, 25 mg/kg; procedure, shortened: as §6
Rattus norvegicus [19] = test: Percentage fall in systolic blood pressure after 1 hr at 25 mg/kg given perorally; assay type: functional, Artery; details: route oral; procedure, shortened: as §6
Rattus norvegicus [20] = test: Percentage fall in systolic blood pressure after 4 hours at 25 mg/kg given perorally; assay type: functional, Artery; details: route oral; procedure, shortened: as §6
Rattus norvegicus [21] = test: Percentage fall in systolic blood pressure after 3 hours at 25 mg/kg given perorally; assay type: functional, Artery; details: route oral; procedure, shortened: as §6
Rattus norvegicus [22] = test: Percentage fall in systolic blood pressure after 2 hours at 25 mg/kg given perorally; assay type: functional, Artery; details: route oral; procedure, shortened: as §6
Rattus norvegicus [23] = test: as §8; assay type: functional, organism-based; design: dose 12.5 mg/kg; details: Artery; procedure, shortened: as §6
Rattus norvegicus [24] = test: Percentage fall in systolic blood pressure after 2 hr at 12.5 mg/kg given perorally; assay type: functional, organism-based; design: dose 12.5 mg/kg; details: Artery; procedure, shortened: as §6
Rattus norvegicus [25] = test: Percentage fall in systolic blood pressure after 4 hr at 12.5 mg/kg given perorally; assay type: functional, organism-based; design: dose 12.5 mg/kg; details: Artery; procedure, shortened: as §6

CC1OC2(CCN(CCc3c[nH]c4ccccc34)CC2)CNC1=O (centres undefined)
Decrease in SBP (Rattus norvegicus [1]): 21% | Decrease in SBP (Rattus norvegicus [2]): 30% | Decrease in SBP (Rattus norvegicus [3]): 36% | Decrease in SBP (Rattus norvegicus [4]): 26%

CC1OC2(CCN(CCc3c[nH]c4ccccc34)CC2)CN(C)C1=O (centres undefined)
Decrease in SBP (Rattus norvegicus [5]): Not significant | Decrease in SBP (Rattus norvegicus [6]): Not significant | Decrease in SBP (Rattus norvegicus [2]): 32% | Decrease in SBP (Rattus norvegicus [7]): Not significant

CN1CC2(CCN(CC(O)C3COc4ccccc4O3)CC2)OCC1=O (stereo in doubt; 61)
Decrease in SBP (Rattus norvegicus [8]): Not significant

O=C1COC2(CCN(CC(O)c3ccccc3)CC2)CN1 (centres undefined)
Decrease in SBP (Rattus norvegicus [9]): Not significant | Decrease in SBP (Rattus norvegicus [6]): Not significant | Decrease in SBP (Rattus norvegicus [10]): Not significant | Decrease in SBP (Rattus norvegicus [7]): Not significant

CN1CC2(CCN(CCc3c[nH]c4ccccc34)CC2)OCC1=O
Decrease in SBP (Rattus norvegicus [1]): 34% | Decrease in SBP (Rattus norvegicus [11]): 20% | Decrease in SBP (Rattus norvegicus [2]): 50% | Decrease in SBP (Rattus norvegicus [12]): 19% | Decrease in SBP (Rattus norvegicus [3]): 44% | Decrease in SBP (Rattus norvegicus [13]): 25% | Decrease in SBP (Rattus norvegicus [14]): 17% | Decrease in SBP (Rattus norvegicus [4]): 26%

COc1ccc(CCN2CCC3(CC2)CNC(=O)CO3)cc1OC
Decrease in SBP (Rattus norvegicus [5]): Not significant | Decrease in SBP (Rattus norvegicus [6]): Not significant | Decrease in SBP (Rattus norvegicus [10]): Not significant | Decrease in SBP (Rattus norvegicus [7]): Not significant

CC1N(C)C(=O)COC12CCN(CCc1c[nH]c3ccccc13)CC2 (centres undefined)
Decrease in SBP (Rattus norvegicus [5]): Not significant | Decrease in SBP (Rattus norvegicus [6]): Not significant | Decrease in SBP (Rattus norvegicus [2]): 29% | Decrease in SBP (Rattus norvegicus [3]): 22%

CCC1OC2(CCN(CCc3c[nH]c4ccccc34)CC2)CN(C)C1=O (centres undefined)
Decrease in SBP (Rattus norvegicus [5]): Not significant | Decrease in SBP (Rattus norvegicus [6]): Not significant | Decrease in SBP (Rattus norvegicus [2]): 16% | Decrease in SBP (Rattus norvegicus [7]): Not significant

O=C1COC2(CCN(CCc3c[nH]c4ccccc34)CC2)C(c2ccccc2)N1 (centres undefined)
Decrease in SBP (Rattus norvegicus [5]): Not significant | Decrease in SBP (Rattus norvegicus [6]): Not significant | Decrease in SBP (Rattus norvegicus [2]): 21% | Decrease in SBP (Rattus norvegicus [3]): 19%

O=C1COC2(CCN(CCc3c[nH]c4ccccc34)CC2)CN1Cc1ccccc1
Decrease in SBP (Rattus norvegicus [5]): Not significant | Decrease in SBP (Rattus norvegicus [6]): Not significant | Decrease in SBP (Rattus norvegicus [2]): 18% | Decrease in SBP (Rattus norvegicus [7]): Not significant

CCC1NC(=O)COC12CCN(CCc1c[nH]c3ccccc13)CC2 (centres undefined)
Decrease in SBP (Rattus norvegicus [15]): Not significant | Decrease in SBP (Rattus norvegicus [1]): 41% | Decrease in SBP (Rattus norvegicus [16]): Not significant | Decrease in SBP (Rattus norvegicus [2]): 40% | Decrease in SBP (Rattus norvegicus [12]): 25% | Decrease in SBP (Rattus norvegicus [3]): 54% | Decrease in SBP (Rattus norvegicus [13]): 21% | Decrease in SBP (Rattus norvegicus [4]): 43%

CN1CC2(CCN(CC(O)C3COc4ccccc4O3)CC2)OCC1=O (stereo in doubt; 60)
Decrease in SBP (Rattus norvegicus [17]): 17% | Decrease in SBP (Rattus norvegicus [18]): 33% | Decrease in SBP (Rattus norvegicus [19]): 41%

NCC1CCN(CCc2c[nH]c3ccccc23)CC1
Decrease in SBP (Rattus norvegicus [6]): Not significant | Decrease in SBP (Rattus norvegicus [2]): 20% | Decrease in SBP (Rattus norvegicus [3]): 24% | Decrease in SBP (Rattus norvegicus [4]): 20%

CC1NC(=O)COC12CCN(CCc1c[nH]c3ccccc13)CC2 (centres undefined)
Decrease in SBP (Rattus norvegicus [15]): Not significant | Decrease in SBP (Rattus norvegicus [1]): 41% | Decrease in SBP (Rattus norvegicus [11]): 24% | Decrease in SBP (Rattus norvegicus [2]): 56% | Decrease in SBP (Rattus norvegicus [12]): 36% | Decrease in SBP (Rattus norvegicus [3]): 48% | Decrease in SBP (Rattus norvegicus [13]): 24% | Decrease in SBP (Rattus norvegicus [4]): 50%

CCC1OC2(CCN(CCc3c[nH]c4ccccc34)CC2)CNC1=O (centres undefined)
Decrease in SBP (Rattus norvegicus [5]): Not significant | Decrease in SBP (Rattus norvegicus [1]): 15% | Decrease in SBP (Rattus norvegicus [2]): 26% | Decrease in SBP (Rattus norvegicus [3]): 23%

CCCN1CC2(CCN(CCc3c[nH]c4ccccc34)CC2)OCC1=O
Decrease in SBP (Rattus norvegicus [1]): 22% | Decrease in SBP (Rattus norvegicus [11]): 24% | Decrease in SBP (Rattus norvegicus [2]): 47% | Decrease in SBP (Rattus norvegicus [12]): 26% | Decrease in SBP (Rattus norvegicus [3]): 22% | Decrease in SBP (Rattus norvegicus [13]): 18% | Decrease in SBP (Rattus norvegicus [14]): 16% | Decrease in SBP (Rattus norvegicus [4]): 39%

CCN1CC2(CCN(CCCC(=O)c3ccc(F)cc3)CC2)OCC1=O
Decrease in SBP (Rattus norvegicus [20]): 13% | Decrease in SBP (Rattus norvegicus [21]): 27% | Decrease in SBP (Rattus norvegicus [19]): 35% | Decrease in SBP (Rattus norvegicus [22]): 31%

O=C1COC2(CCN(CCc3ccc(F)cc3)CC2)CN1
Decrease in SBP (Rattus norvegicus [8]): Not significant | Decrease in SBP (Rattus norvegicus [23]): Not significant | Decrease in SBP (Rattus norvegicus [24]): Not significant | Decrease in SBP (Rattus norvegicus [25]): Not significant
